This is an account of results in publication PMC3993931 (Journal of Medicinal Chemistry, 2014).

Structures are written as SMILES.

For data set [1] the following is noted: cited from earlier work.
Data set [2] is described as follows: Aqueous stability, pH 4.88. Type of data set: physicochemical. The settings on record: Figure 3 conditions generally, especially acidic (pH 4.88).
In another data set the test system is HCT116 cells. Kind of data set: Cell viability assay. Type of data set: cell-based, human. The settings on record: for IC50: Homo sapiens, HCT-116, read-out: antiproliferative activity. The procedure, abridged:
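HCT116 cells (ATCC) were grown in DMEM with 10% FBS at 37 °C, 5% CO2. They were seeded at 1 × 10^4 cells/well and treated 24 h later with a range of test-compound concentrations or 1% EtOH solvent control. After 48 h, viability was read by MTT per the kit instructions.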

Data set [3] relates to colorectal tumor xenograft. The settings on record: cited from earlier work.
Another data set relates to HCT116 xenograft. Kind of data set: In vivo efficacy, HCT116 xenograft mouse model.
Another data set deals with VEGFR2. Nature of the data set: Immunoblot of xenograft tumors for RTK. Format: in vivo, mouse. The settings on record: higher dose (0.25 mg/kg), end of efficacy study. In general terms: A western blot detects proteins with antibodies after separation by electrophoresis.
Data set [4] has as its system met proto-oncogene receptor (MET). Kind of data set: Immunoblot analysis for RTK. Type of data set: cell-based, human. The settings on record: HCT116, 24 h. The procedure, abridged:
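HCT116 cells were seeded at 4 × 10^5 cells/well in 6-well plates and dosed the next day with graded test-compound concentrations or 1% EtOH. After 24 h, whole-cell lysates were made in PhosphoSafe buffer, protein was quantified by BCA, and equal protein was run on 4–12% SDS-PAGE. Blots on PVDF were probed with anti-Met plus secondary antibody, with chemiluminescent detection.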

As for `CC[C@H](C)[C@H]1C(=O)N2CCC[C@H]2C(=O)O[C@H](C(C)(C)C)C[C@@H](C)C[C@H](O)[C@@H](C)C2=N[C@@H](CCC(=O)N[C@@H](Cc3ccc(OC)cc3)C(=O)N(C)[C@@H](C)C(=O)N1C)CS2` [Compound 34-epi-1a, apratoxin S6], the “potency relative to 1a” value in data set [1] (ref 2a) is on record as “same potency”.

For `CC[C@H](C)[C@H]1C(=O)N2CCC[C@H]2C(=O)O[C@H](C(C)(C)C)C[C@@H](C)C[C@H](O)CC2=N[C@@H](CCC(=O)N[C@@H](Cc3ccc(OC)cc3)C(=O)N(C)[C@@H](C)C(=O)N1C)CS2` [Compound 1b, Apratoxin S7], the “relative in vitro stability” value in data set [2] is “somewhat less stable than 1c”. In addition, in the data set with HCT116 cells, the IC50 was in the range of 1 to 2 nM.

As for `CC[C@H](C)[C@H]1C(=O)N2CCC[C@H]2C(=O)O[C@H](C(C)(C)C)C[C@@H](C)C[C@H](O)[C@H](C)C2=N[C@@H](CCC(=O)N[C@@H](Cc3ccc(OC)cc3)C(=O)N(C)[C@@H](C)C(=O)N1C)CS2` [Compound 1a, apratoxin S4], the “relative in vitro stability” value in data set [2] was “somewhat less stable than 1c”. In addition, the “potency and efficacy versus apratoxin A” value in data set [3] (colorectal tumor xenograft model ref 2a) was “greater potency and efficacy”. The tolerability in vivo result in data set [3] (ref 2a) is “much better tolerated”.

On to `CC[C@H](C)[C@H]1C(=O)N2CCC[C@H]2C(=O)O[C@H](C(C)(C)C)C[C@@H](C)C[C@H](O)C(C)(C)C2=N[C@@H](CCC(=O)N[C@@H](Cc3ccc(OC)cc3)C(=O)N(C)[C@@H](C)C(=O)N1C)CS2` [Compound 1c, Apratoxin S8], for which the tumor growth inhibition result in the data set with HCT116 xenograft (0.1 mg/kg (~2 μg/mouse) daily ip for 16 days) is listed as “about 50%”. In addition, in the data set on HCT116 xenograft (0.25 mg/kg (~5 μg/mouse) daily ip for 16 days), the “effect on tumor growth” value was “strongly retarded the tumor growth”. Moreover, the “signs of toxicity (weight loss, abnormal behavior)” value in the data set with HCT116 xenograft (0.1 and 0.25 mg/kg daily ip for 16 days) is “did not observe signs of toxicity”. Moreover, the IC50 with HCT116 cells fell in the range of 1 to 2 nM. In addition, in the data set with VEGFR2, the “VEGFR2 expression levels in tumors” value is recorded as “detectable reduction in VEGFR2 expression levels”.

Regarding `CC[C@H](C)[C@H]1C(=O)N2CCC[C@H]2C(=O)O[C@H](C(C)(C)C)C[C@@H](C)C[C@H](O)[C@H](C)C2=N[C@H](CCC(=O)N[C@@H](Cc3ccc(OC)cc3)C(=O)N(C)[C@@H](C)C(=O)N1C)CS2` [Compound 1d, Apratoxin S9], the “relative in vitro stability” value in data set [2] is reported as “slightly enhanced compared with that of 1a”. Besides, in data set [4], the “potency in reducing MET levels” value is reported as “picomolar (subnanomolar) potency”. Further, the “fold potency over the other apratoxins” value in the data set on HCT116 cells (all three assays (cell growth, MET levels, VEGF-A secretion)) is given as 2–3 fold.

Consider `CC[C@H](C)[C@H]1C(=O)N2CCC[C@H]2C(=O)O[C@H](C(C)(C)C)C[C@@H](C)C/C=C/C2=N[C@@H](CCC(=O)N[C@@H](Cc3ccc(OC)cc3)C(=O)N(C)[C@@H](C)C(=O)N1C)CS2` [apratoxin E], for which the “activity relative to other apratoxins” value in data set [1] (ref 1c) is “much reduced activity”.
